Screens as filed in PubChem BioAssay.
T cell HTS – T cell immune modulators affecting CD8 T cell-vesicle binding; hit rate 0.068% among 330,000; 2C CD8+ T cell-vesicle binding, flow cytometry; hits give low values; response (vesicle binding), % at 7 µM;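 active = response, share of CD8 T cells binding vesicles, and their 90th percentile fluorescence all below set limits, cut at about 80% in these data, passing the limit was not always enough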;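 note: values below 100% mean blocked vesicle binding to the CD8+ T cells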
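System: murine 2C transgenic CD8+ T lymphocytes; also added: QL9-loaded Drosophila micro-vesicles; times: binding 1.5 h at 37 °C; measured by: flow cytometry, PE anti-B7-1 (FL2) versus Alexa647 anti-CD8 (FL8), PFA-fixed; control set: Peptide-free naked vesicles (low) and QL9 vesicles with 0.7% DMSO vehicle (high)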
GASC-1 inh – inhibitors of human GASC-1 (JMJD2C) demethylase; Q9H3R0; GST-JMJD2C(1-420) H3K9me3 demethylation, DELFIA europium; inhibition, % at 2.35 µM; hit rate 0.069% among 330,000; AID 2099;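 active = more than half of a compound's replicate wells show inhibition beyond 50%, single wells judged on their own value; inconclusive = some, but no more than half, of replicates pass 50% inhibition; inactive = no replicate passes 50% inhibition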;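 note: signal counts dimethyl H3K9 product captured on neutravidin plate; 0% = median of DMSO wells and 100% = 0.3 times that DMSO median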
HDAC3 inh – human HDAC3 inhibition; recombinant HDAC3, fluorogenic peptide/trypsin coupled, fluorescence; inhibition, % at 8.3 µM; O15379; hit rate 0.15% among 320,000; in the data active = inhibition above about 26%, passing the limit was not always enough; inconclusive = no clear call, values can overlap the other calls
Arrestin-AP2 inh – human beta-arrestin and AP2 interaction inhibition; FITC-arrestin peptide / GST-AP2 beads, flow cytometry; AP2 beta2 appendage carries R879A mutation; inhibition, % at 10 µM; hit rate 0.31% among 340,000; AID 504490;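 active = inhibition above a set limit, near 3 SD of compounds lacking own fluorescence, cut at about 54% in these data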;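 note: plate controls were DMSO wells for no effect and 5 µM unlabelled arrestin peptide for full effect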
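system = GST-tagged AP2 beta2-adaptin appendage (R879A) on 4 µm glutathione beads | reagent = FITC-labelled arrestin peptide probe, 50 nM final | schedule = compound with beads 12 min RT, then probe 1 h RT | signal = HyperCyt-sampled flow cytometry, FL1 channel, ex 488/em 535 nm | read-out = percent response from loss of bead-bound FITC fluorescence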
LANA-H2B inh – blocks KSHV LANA binding to histone H2A/H2B; Q9QR71; hit rate 0.6% among 320,000; AID 2629; inhibition, % (no concentration beside the values); cell-free LANA-H2A/H2B peptide, fluorescence polarization; in the data active = inhibition mostly above about 10%, no sharp cut-off; inactive = mostly below about 6.7%
Pemphigus Ab inh – blocks pemphigus antibody binding to human desmoglein-3; P32926; DSG3-coupled beads, scFv-anti-DSG3-GFP binding, flow cytometry; hits give low values; binding (percent of control), % at 10 µM; hit rate 0.48% among 310,000; AID 588358;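 active = binding more than 3 SD below its plate's average and above zero; inconclusive = below that plate limit but binding exactly zero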;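 note: hits lower antibody fragment binding to DSG3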
Target sequence (P32926 whole entry, looked up, the tested form may be a part): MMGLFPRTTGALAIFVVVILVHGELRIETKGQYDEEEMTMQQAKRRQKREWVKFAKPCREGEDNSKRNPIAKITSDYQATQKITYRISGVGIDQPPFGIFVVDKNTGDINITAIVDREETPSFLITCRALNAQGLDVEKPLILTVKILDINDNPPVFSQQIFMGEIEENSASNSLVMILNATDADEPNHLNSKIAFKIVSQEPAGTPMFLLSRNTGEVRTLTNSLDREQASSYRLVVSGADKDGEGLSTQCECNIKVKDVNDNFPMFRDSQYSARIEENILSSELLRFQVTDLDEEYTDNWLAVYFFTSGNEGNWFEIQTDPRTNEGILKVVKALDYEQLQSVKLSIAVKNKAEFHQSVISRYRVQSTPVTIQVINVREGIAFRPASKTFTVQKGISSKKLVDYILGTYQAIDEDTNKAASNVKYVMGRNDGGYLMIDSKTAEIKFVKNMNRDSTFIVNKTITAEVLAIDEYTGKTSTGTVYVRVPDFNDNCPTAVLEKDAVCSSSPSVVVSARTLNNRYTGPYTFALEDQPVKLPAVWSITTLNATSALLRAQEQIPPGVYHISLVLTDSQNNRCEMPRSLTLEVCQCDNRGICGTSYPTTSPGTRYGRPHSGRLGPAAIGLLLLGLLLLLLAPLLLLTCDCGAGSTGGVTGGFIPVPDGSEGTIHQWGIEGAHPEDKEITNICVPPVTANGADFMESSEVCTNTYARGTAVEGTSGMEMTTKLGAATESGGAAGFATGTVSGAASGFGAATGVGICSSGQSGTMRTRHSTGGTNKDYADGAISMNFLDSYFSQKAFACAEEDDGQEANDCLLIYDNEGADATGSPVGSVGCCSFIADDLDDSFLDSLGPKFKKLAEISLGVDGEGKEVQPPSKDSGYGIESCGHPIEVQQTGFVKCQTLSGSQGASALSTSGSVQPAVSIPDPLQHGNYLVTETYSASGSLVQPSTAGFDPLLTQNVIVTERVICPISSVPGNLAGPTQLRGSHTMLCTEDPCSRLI
Numbers without * were called inactive; i = inactive; u = inconclusive; x = not tested or not shown; ! = a repeat was not active. Shown are actives, neighbours in structure and some others; about 1.6% of the full set was active somewhere.

SMILES | T cell HTS | GASC-1 inh | HDAC3 inh | Arrestin-AP2 inh | LANA-H2B inh | Pemphigus Ab inh
CCCc1nnc(NC(=O)CCC(=O)NC2CCCc3ccccc32)s1 (stereo not drawn) | 299 | 6 | 4 | -8 | -3 | 39*
Cc1ccc(NC(=O)CN(C)C(=O)c2ccc(NS(=O)(=O)c3ccc4[nH]c(=O)[nH]c4c3)cc2)cc1 | 381 | -5 | 3 | -24 | 29* | 109
CN(C)CCOCCOc1ccc(Cl)cc1Br | 239 | -5 | 4 | 11 | 12* | 103
CCn1c(=O)n(CC(=O)NCc2ccccc2OC)c(=O)c2ccccc21 | 178 | -11 | -9 | -7 | -4 | 100
COc1ccc(NC(=O)c2coc(C)c2)cc1 | 173 | 9 | -4 | 16 | 2 | 105
COc1ccc(C(C(=O)NC2CCCCC2)N(Cc2cccs2)C(=O)Cc2c[nH]c3ccccc23)cc1 (stereo not drawn) | 212 | -1 | -9 | 5 | 0 | 30*
CCCCCCCCCCOC(=O)Cn1c(COc2ccc(Cl)cc2)[n+](C)c2ccccc21 | 239 | 30 | 52* | -3 | 10 | 109
CCN(Cc1cnn(C)c1)C(=O)C1CCC(=O)N(CCc2ccc(OC)cc2)C1 (stereo not drawn) | 244 | 3 | -1 | -9 | 2 | x
COc1ccc(C(C)(C)C)cc1NC(=O)CCCN1C(=O)NC(C)(C)C1=O | 348 | -2 | -13 | 6 | -4 | 101
CCOC(=O)COn1c(=O)c(-c2cccs2)[n+]([O-])c2ccccc21 | 101 | 3 | 53* | 16 | -3 | x
O=C1CCC(=O)c2ccc3c4c(ccc1c24)CC3 | x | x | x | 5 | x | 116
CCNC(=S)Nc1ccc2c(c1)oc1ccccc12 | 715 | -5 | 5 | 7 | 1 | 106
C=Cc1c(C)c2cc3[nH]c(cc4nc(cc5nc(cc1[nH]2)C(C)=C5CCC(=O)O)C(CCC(=O)O)=C4C)c(C)c3C=C | 74 | 13 | -1 | 8 | -2 | 25*!
CCN(CC)c1ccc(S(=O)(=O)N2CCOCC2)cc1NC(=O)C1CC1 | 157 | x | x | 26 | x | 100
Cc1cc(=O)oc2cc(OCC(=O)OCC(=O)Nc3ccc4ccccc4c3)ccc12 | 198 | 9 | -13 | -1 | 13 | 103
COc1ccccc1NC(=O)N1CCN(C(=O)c2ccco2)CC1 | 238 | 4 | 4 | 5 | 5 | 109
COc1ccc(C(=O)NCCCn2ccnc2)cc1[N+](=O)[O-] | 202 | -2 | 6 | -5 | 1 | 110
Cc1ccc(C)c(OCCC(=O)NCCc2ccc(S(N)(=O)=O)cc2)c1 | 335 | -1 | -3 | 15 | 29* | 110
CC(=O)Nc1ccc(S(=O)(=O)N[C@@H](C)C(=O)N2CCN(c3ccccn3)CC2)cc1 | 816 | 2 | -5 | 3 | 1 | 90
CSc1nc(-c2ccco2)nn1C(=O)c1cccs1 | 141 | -27 | u | 23 | 2 | x
CC(C)CC(NC(=O)c1cccc(Cl)c1)C(=O)O (stereo not drawn) | 227 | -20 | -2 | 6 | -6.2* | 100
O=c1c2ccccc2nc(-c2ccco2)n1Cc1ccccc1 | 457 | -25 | 3 | -2 | 0 | 105
COCCNC(=S)N1CCC(C(=O)c2ccc(C)cc2)CC1 | i | 12 | -1 | 2 | 4 | 114
Cc1ccc(S(=O)(=O)/N=C2/C=C(Sc3ncn[nH]3)C(=O)c3ccccc32)c(C)c1 | 473 | 26 | 38* | x | -15 | x
COc1cc(/C=N/O)c(Br)cc1OCC(=O)Nc1ccccc1C | 223 | 4 | -7 | -6 | 17* | 95
SMILES | T cell HTS | GASC-1 inh | HDAC3 inh | Arrestin-AP2 inh | LANA-H2B inh | Pemphigus Ab inh
CC1/C(=N/O)C(CN(C)C)C2CC1C2(C)C (stereo not drawn) | 212 | -1 | 6 | 2 | 0 | 96
COc1ccc(Nc2ncnc3c2cnn3-c2cccc(C)c2)cc1OC | x | 81 | x | 7 | x | 34*
COc1cccc(C(=O)SC2=NCCS2)c1 | 455 | 2 | 49* | -8 | -8 | 121
N#C/C(=C/c1cn(-c2ccccc2)nc1-c1cccc(S(=O)(=O)N2CCCC2)c1)C(=O)NCc1ccco1 | 181 | -4 | -5 | 1 | -9 | 117
N#C/C(=C(/O)CN1CCN(c2ccccc2F)CC1)c1nc(-c2ccc(Cl)cc2)cs1 | 312 | 3 | 0 | -1 | -1 | 60*
CCOc1ccc(NC(=O)c2ccc(N3CC4CC(C3)c3cccc(=O)n3C4)c(N)c2)cc1 (stereo not drawn) | 106 | -9 | 2 | -8 | 4 | 97
CC[C@]12c3[nH]c4ccccc4c3CCN1C(=O)C(CC(=O)NCCCn1ccnc1)C[C@@H]2C(=O)N1CCN(C(=O)c2ccco2)CC1 (stereo partly drawn) | 411 | -8 | -1 | 31 | -150 | 102
COc1ccc2ccc(O)c(CN(C)CC(=O)Nc3ccccc3C(F)(F)F)c2c1 | 316 | -8 | 13 | 9 | -2 | 109
O=C(Cc1ccc2c(c1)CCCC2)Nc1ccccc1Br | 383 | -1 | 9 | 1 | 4 | 98
C[C@@H]1CN(Cc2nnnn2CC(=O)NCCCn2cccn2)C[C@H](C)O1 | x | x | x | x | x | 107
O=Cc1ccc(OC(=O)CCCCC(=O)Oc2ccc(C=O)cc2)cc1 | 182 | -22 | 6 | 2 | -6 | 95
COc1ccccc1C(=O)NC(=S)Nc1ccc(S(=O)(=O)N2CCN(C)CC2)cc1 | 0.0* | -6 | 3 | -2 | 2 | 110
CN(C)S(=O)(=O)n1cc(/C=C(\NC(=O)c2ccccc2F)C(=O)N2CCOCC2)c2ccccc21 | 351 | -1 | 2 | 7 | 1 | 18*
Cc1cc(C)cc(NC(=O)C(=S)NCc2ccccc2)c1 | 323 | -26 | 3 | 17 | 43* | 107
Cc1ccc(-n2sc3ccccc3c2=O)cc1S(=O)(=O)N1CCCCC1 | 400 | -1 | 39* | 90* | 6 | 12*
COc1ccc(C(=O)NCCCNC(=O)c2cnccn2)cc1 | 286 | 9 | 4 | 10 | 0 | 93
O=C(NCC(c1ccco1)N1CCCC1)c1cccc(S(=O)(=O)N2CCc3ccccc32)c1 (stereo not drawn) | x | x | x | x | x | 112
Cc1ccc(NC(=O)CS(=O)c2ccccc2N)c(C)c1 (stereo not drawn) | 297 | -10 | 1 | 1 | 3 | 104
Cc1nnc(SCC(=O)c2cc(C)n(-c3ccc4c(c3)OCO4)c2C)s1 | 333 | 2 | 8 | 29 | 27* | 99
O=C(Nc1ccc(Nc2ccccc2)cc1)c1ccc(Br)cc1 | 291 | -13 | 2 | 11 | -4 | 95*
CCOC(=O)[C@H]1[C@H]2COc3ccc(Cl)cc3[C@@H]2N2C(=O)c3cc(Br)ccc3NC(=O)[C@@]12C | x | -5 | 3 | -2 | 17* | 101
CCOc1cc2c3c(c1)C(C)=CC(C)(C)N3C(=O)C2=O | 487 | -8 | x | 27 | 13* | 97
